Drawing on ChEMBL document CHEMBL1129498, “Azole endothelin antagonists. 2. Structure-activity studies” (J Med Chem, 1996), this text covers IC50 for 44 compounds.

In experiment [1] the target is T1, Endothelin receptor type B (Sus scrofa, UniProt P35463).
T1 sequence (P35463 whole entry): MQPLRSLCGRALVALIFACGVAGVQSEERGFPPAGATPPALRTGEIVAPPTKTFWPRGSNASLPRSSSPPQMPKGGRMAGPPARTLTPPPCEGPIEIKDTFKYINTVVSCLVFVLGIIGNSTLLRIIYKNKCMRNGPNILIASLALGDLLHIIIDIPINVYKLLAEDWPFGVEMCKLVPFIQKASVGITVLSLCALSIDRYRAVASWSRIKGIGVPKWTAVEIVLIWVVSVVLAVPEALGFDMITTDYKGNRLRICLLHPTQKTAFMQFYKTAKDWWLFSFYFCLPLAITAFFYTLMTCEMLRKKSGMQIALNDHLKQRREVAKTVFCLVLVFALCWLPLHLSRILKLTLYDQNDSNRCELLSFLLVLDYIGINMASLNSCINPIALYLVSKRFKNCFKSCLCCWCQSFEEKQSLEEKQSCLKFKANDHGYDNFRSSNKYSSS
The experiment can be described thus: Inhibitory activity was evaluated against ET- B Binding to Endothelin B receptor from porcine cerebellar membranes.

In another experiment the test system is MMQ. The experiment can be described thus: Inhibitory activity was evaluated by measuring the PI hydrolysis in MMQ cell line. The class given is functional, cell-based, Rattus norvegicus. Conditions: Rattus norvegicus, MMQ. In outline:
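MMQ cells (0.4 × 10⁶ cells/mL) labeled 16 h with 10 µCi/mL [³H]myoinositol in RPMI, PBS-washed, then held 60 min in buffer A with protease inhibitors and 10 mM LiCl. Compound pre-incubated 5 min, then 1 nM ET-1 challenge for 30 min at 37 °C, stopped with chloroform-methanol. Total inositol phosphates extracted and taken from the aqueous phase by AG1-X8 anion-exchange batch chromatography.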

The next experiment concerns the target T2, Endothelin-1 receptor (Rattus norvegicus, UniProt P26684).
T2 sequence (P26684 whole entry): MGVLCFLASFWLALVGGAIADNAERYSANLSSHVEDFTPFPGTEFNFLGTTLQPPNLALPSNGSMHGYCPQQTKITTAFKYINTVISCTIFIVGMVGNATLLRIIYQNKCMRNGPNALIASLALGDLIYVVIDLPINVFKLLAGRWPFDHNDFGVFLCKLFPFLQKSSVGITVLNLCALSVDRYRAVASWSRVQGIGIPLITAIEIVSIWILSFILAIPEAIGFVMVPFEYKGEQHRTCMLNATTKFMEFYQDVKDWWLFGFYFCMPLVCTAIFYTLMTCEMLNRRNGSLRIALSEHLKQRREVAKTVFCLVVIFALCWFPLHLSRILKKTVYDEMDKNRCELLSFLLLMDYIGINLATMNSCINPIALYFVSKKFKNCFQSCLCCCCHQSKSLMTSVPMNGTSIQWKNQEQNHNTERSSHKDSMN
The experiment can be described thus: Inhibitory activity was evaluated against ET- A Binding to Endothelin A receptor in MMQ cell homogenates. In kind it is cell-free.

Each structure is given as a SMILES string.

For `Cc1[nH]c([C@@H](Cc2c[nH]c3ccccc23)NC(=O)[C@H](CC(C)C)NC(=O)N2CCCCCC2)nc1C(=O)O`, the IC50 (as a rule, the concentration that inhibits the measured activity by half) was over 100 µM in experiment [1] and 0.78 µM in the experiment with MMQ.

With `Cc1oc([C@@H](Cc2c[nH]c3ccccc23)NC(=O)[C@H](CC(C)C)NC(=O)NCc2ccccc2)nc1C(=O)O`, the IC50 was found to be 96 µM in experiment [1] and 8.7 µM on Endothelin-1 receptor.

Regarding `Cc1[nH]c([C@@H](Cc2cn(C)c3ccccc23)NC(=O)[C@H](CC(C)C)NC(=O)NC2CCC(O)CC2)nc1C(=O)O` (some centres not stated), the IC50 in experiment [1] was over 100 µM; on Endothelin-1 receptor it was 0.11 µM.

With `CCn1cc(C[C@@H](NC(=O)[C@H](CC(C)C)NC(=O)NC2CCCCC2)c2nc(C(=O)O)c(C)o2)c2ccccc21`, in experiment [1], the IC50 is over 100 µM.

Consider `Cc1[nH]c([C@@H](Cc2cn(C)c3ccccc23)NC(=O)[C@H](CC(C)C)NC(=O)NC2CCC(C)CC2)nc1C(=O)O` (some centres not stated), for which the IC50 in experiment [1] amounted to 80 µM; at Endothelin-1 receptor it was 0.141 µM.

Take `Cc1oc([C@@H](Cc2cn(C)c3ccccc23)NC(=O)[C@H](CC(C)C)NC(=O)NC2CCC(O)CC2)nc1C(=O)O` (some centres not stated): the IC50 in experiment [1] is over 100 µM; on Endothelin-1 receptor, 2.52 µM.

`Cc1oc([C@@H](Cc2cn(C)c3ccccc23)NC(=O)[C@H](CC(C)C)NC(=O)N2CCCCCC2)nc1C(=O)O`: the IC50 in experiment [1] was over 100 µM; at Endothelin-1 receptor, 0.62 µM.

Regarding `CCn1cc(C[C@@H](NC(=O)[C@H](CC(C)C)NC(=O)NC2CCCCC2)c2nc(C(=O)O)c(C)[nH]2)c2ccccc21`, the IC50 was determined as 55 µM in experiment [1] and 0.73 µM on Endothelin-1 receptor.

Consider `COC(=O)C1(NC(=O)N[C@@H](CC(C)C)C(=O)N[C@H](Cc2cn(C)c3ccccc23)c2nc(C(=O)O)c(C)o2)CCCCC1`, for which the values for the IC50 (in experiment [1]; on Endothelin-1 receptor) were over 90 µM and 0.12 µM, respectively.

As for `Cc1oc([C@@H](Cc2cn(C)c3ccccc23)NC(=O)[C@H](CC(C)C)NC(=O)NC23CC4CC(CC(C4)C2)C3)nc1C(=O)O`, the IC50 worked out at 19 µM in experiment [1] and 0.9 µM on Endothelin-1 receptor.

Consider `Cc1oc([C@@H](Cc2c[nH]c3ccccc23)NC(=O)[C@H](CC(C)C)NC(=O)N2CCCCCC2)nc1C(=O)NCC(=O)O`, for which the results for the IC50 (in experiment [1]; on Endothelin-1 receptor) were over 100 µM and 1.9 µM, respectively.

As for `Cc1oc([C@@H](Cc2c[nH]c3ccccc23)NC(=O)[C@H](CC(C)C)NC(=O)N2CCCCCC2)nc1CC(=O)O`, the IC50 in experiment [1] was over 100 µM; on Endothelin-1 receptor, 9.6 µM.

Turning to `Cc1[nH]c([C@@H](Cc2c[nH]c3ccccc23)NC(=O)[C@H](CC(C)C)NS(=O)(=O)N2CCCCCC2)nc1C(=O)O`, the IC50 (in experiment [1]; at Endothelin-1 receptor) was over 100 µM in each case.

Consider `CCN(CC)C(=O)N[C@@H](CC(C)C)C(=O)N[C@H](Cc1c[nH]c2ccccc12)c1nc(C(=O)O)c(C)[nH]1`, for which the IC50 in experiment [1] is over 100 µM; at Endothelin-1 receptor it was 1 µM.

In the case of `Cc1oc([C@@H](Cc2cn(C)c3ccccc23)NC(=O)[C@H](CC(C)C)NC(=O)NC2CCCC2)nc1C(=O)O`, the half-inhibitory concentration (IC50) in experiment [1] is 99 µM; at Endothelin-1 receptor, 0.3 µM.

As to `CNC(=O)c1nc([C@@H](Cc2c[nH]c3ccccc23)NC(=O)[C@H](CC(C)C)NC(=O)N2CCCCCC2)oc1C`, the figures for the IC50 (in experiment [1]; at Endothelin-1 receptor) were 65 µM and 3 µM, respectively.

On to `Cc1[nH]c([C@@H](Cc2c[nH]c3ccccc23)NC(=O)[C@H](CC(C)C)NC(=O)NC2CCCCC2)nc1C(=O)O`, for which the figures for the IC50 (in experiment [1]; on Endothelin-1 receptor) were over 100 µM and 0.075 µM, respectively.

Consider `Cc1oc([C@@H](Cc2cn(C)c3ccccc23)NC(=O)[C@H](CC(C)C)NC(=O)NC2CCCCC2C)nc1C(=O)O` (some centres not stated), for which the IC50 in experiment [1] was over 100 µM; at Endothelin-1 receptor it was 0.65 µM.

`Cc1[nH]c([C@@H](Cc2cn(C)c3ccccc23)NC(=O)[C@H](CC(C)C)NC(=O)N2CCCCCC2)nc1C(=O)O` yielded an IC50 in experiment [1] of over 100 µM.

For the compound `Cc1oc([C@@H](Cc2cn(C)c3ccccc23)NC(=O)[C@H](CC(C)C)NC(=O)NC2CCC(C)CC2)nc1C(=O)O` (some centres not stated), the IC50 in experiment [1] is over 100 µM.

`Cc1oc([C@@H](Cc2cn(C)c3ccccc23)NC(=O)[C@H](CC(C)C)NC(=O)NC2C3CC4CC(C3)CC2C4)nc1C(=O)O` (some centres not stated): the IC50 in experiment [1] is 26 µM; on Endothelin-1 receptor it was 0.44 µM.

Consider `Cc1oc([C@@H](Cc2cn(C)c3ccccc23)NC(=O)[C@H](CC(C)C)NC(=O)n2ccc3ccccc32)nc1C(=O)O`, for which the results for the IC50 (in experiment [1]; on Endothelin-1 receptor) were 12 µM and 0.058 µM, respectively.

On to `Cc1c(C(=O)O)nc([C@@H](Cc2c[nH]c3ccccc23)NC(=O)[C@H](CC(C)C)NC(=O)N2CCCCCC2)n1C`, for which the IC50 in experiment [1] was over 100 µM.

In the case of `Cc1oc([C@@H](Cc2c[nH]c3ccccc23)NC(=O)[C@H](CC(C)C)NC(=O)N2CCCCCC2)nc1C(=O)NO`, the figures for the IC50 (in experiment [1]; at Endothelin-1 receptor) were over 100 µM and 2.9 µM, respectively.

Turning to `CCN(CC)C(=O)N[C@@H](CC(C)C)C(=O)N[C@H](Cc1c[nH]c2ccccc12)c1nc(C(=O)O)c(C)o1`, the figures for the IC50 (in experiment [1]; on Endothelin-1 receptor) were over 100 µM and 3 µM, respectively.

As for `Cc1[nH]c([C@@H](Cc2cn(C)c3ccccc23)NC(=O)[C@H](CC(C)C)NC(=O)NC2CCCCC2C)nc1C(=O)O` (some centres not stated), the IC50 worked out at 13 µM in experiment [1] and 0.018 µM on Endothelin-1 receptor.

Consider `Cc1oc([C@@H](Cc2c[nH]c3ccccc23)NC(=O)[C@H](CC(C)C)NC(=O)N2CCCCCC2)nc1C(=O)O`, for which the IC50 in experiment [1] is over 100 µM; with MMQ it was 4.5 µM.

Take `Cc1oc([C@@H](Cc2cn(C)c3ccccc23)NC(=O)[C@H](CC(C)C)NC(=O)NC2CCCC(C)C2)nc1C(=O)O` (some centres not stated): the IC50 was over 100 µM in experiment [1] and 0.96 µM on Endothelin-1 receptor.

Take `Cc1oc([C@@H](Cc2cn(C)c3ccccc23)NC(=O)[C@H](CC(C)C)NC(=O)NC2(C)CCCCC2)nc1C(=O)O`: the IC50 came out at 56 µM in experiment [1] and 0.2 µM on Endothelin-1 receptor.

As to `Cc1[nH]c([C@@H](Cc2c[nH]c3ccccc23)NC(=O)[C@H](CC(C)C)NC(=O)NCc2ccccc2)nc1C(=O)O`, the IC50 is over 100 µM in experiment [1] and 2.1 µM at Endothelin-1 receptor.

For `Cc1oc([C@@H](Cc2cn(C)c3ccccc23)NC(=O)[C@H](CC(C)C)NC(=O)NC2CCCCCC2)nc1C(=O)O`, the results for the IC50 (in experiment [1]; on Endothelin-1 receptor) were 75 µM and 0.4 µM, respectively.

As to `Cc1oc([C@@H](Cc2cn(C)c3ccccc23)NC(=O)[C@H](CC(C)C)NC(=O)Nc2cccc(F)c2)nc1C(=O)O`, the figures for the IC50 (in experiment [1]; at Endothelin-1 receptor) were 55 µM and 0.066 µM, respectively.

Take `Cc1[nH]c([C@@H](Cc2cn(C)c3ccccc23)NC(=O)[C@H](CC(C)C)NC(=O)NC2CCCC2)nc1C(=O)O`: the IC50 in experiment [1] worked out at 67 µM; on Endothelin-1 receptor it was 0.037 µM; in the experiment with MMQ it was 0.043 µM.

On to `Cc1oc([C@@H](Cc2cn(C)c3ccccc23)NC(=O)[C@H](CC(C)C)NC(=O)Nc2ccccn2)nc1C(=O)O`, for which the IC50 came out at 66 µM in experiment [1] and 0.074 µM on Endothelin-1 receptor.

For the compound `Cc1oc([C@@H](Cc2cn(C)c3ccccc23)NC(=O)[C@H](CC(C)C)NC(=O)Nc2c(F)c(F)c(F)c(F)c2F)nc1C(=O)O`, the IC50 in experiment [1] is over 100 µM; at Endothelin-1 receptor, 3.55 µM.

For the compound `Cc1oc([C@@H](Cc2c[nH]c3ccccc23)NC(=O)[C@H](CC(C)C)NS(=O)(=O)N2CCCCCC2)nc1C(=O)O`, the IC50 (in experiment [1]; on Endothelin-1 receptor) was over 100 µM each time.

Turning to `Cc1oc([C@@H](Cc2c[nH]c3ccccc23)NC(=O)[C@H](CC(C)C)NC(=O)NC2CCCCC2)nc1C(=O)O`, the IC50 in experiment [1] was over 100 µM.

In experiment [1], `CCOC(=O)c1nc([C@@H](Cc2c[nH]c3ccccc23)NC(=O)[C@H](CC(C)C)NC(=O)N2CCCCCC2)oc1C` showed an IC50 of 43 µM.

In the case of `Cc1c(C(=O)O)nc([C@@H](Cc2c[nH]c3ccccc23)NC(=O)[C@H](CC(C)C)NC(=O)N2CCCCCC2)n1Cc1ccccc1`, the IC50 in experiment [1] was over 100 µM.

With `Cc1oc([C@@H](Cc2cn(C)c3ccccc23)NC(=O)[C@H](CC(C)C)NC(=O)NC2CCCc3ccccc32)nc1C(=O)O` (some centres not stated), the figures for the IC50 (in experiment [1]; at Endothelin-1 receptor) were 48 µM and 0.23 µM, respectively.

With `Cc1oc([C@@H](Cc2cn(C)c3ccccc23)NC(=O)[C@H](CC(C)C)NC(=O)NC2CCCCC2)nc1C(=O)O`, the values for the IC50 (in experiment [1]; at Endothelin-1 receptor) were over 100 µM and 0.22 µM, respectively.

For the compound `Cc1oc([C@@H](Cc2cn(C)c3ccccc23)NC(=O)[C@H](CC(C)C)NC(=O)Nc2ccc(F)cc2)nc1C(=O)O`, the IC50 in experiment [1] was over 100 µM; at Endothelin-1 receptor, 1.9 µM.

Consider `Cc1oc([C@@H](Cc2cn(C)c3ccccc23)NC(=O)[C@H](CC(C)C)NC(=O)NC2CC3CCC2C3)nc1C(=O)O` (stereo in doubt; 15o), for which the IC50 in experiment [1] came to 67 µM; at Endothelin-1 receptor, 0.8 µM.

Turning to `Cc1oc([C@@H](Cc2cn(C)c3ccccc23)NC(=O)[C@H](CC(C)C)NC(=O)NC2CC3CCC2C3)nc1C(=O)O` (stereo in doubt; 15p), the IC50 is 26 µM in experiment [1] and 0.45 µM on Endothelin-1 receptor.
